Bioassay records: PubChem, several laboratories
A selection: hits, their analogues and other compounds. The true share with any hit is near 2.1%.
MC4R ag barr: human MC4R agonism via beta-arrestin. U2OS MC4R beta-arrestin complementation, luminescence; percent of melanotan II response, DMSO zero. activation, % at 8.9 µM. actives 0.98% (n = 360,000);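 active = activation above a per-plate cutoff, the mean activation of sample wells on that plate plus 3 SD, cut at about 8% in these data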
NOD2 RIPK2 PPI: NOD2-RIPK2 protein interaction inhibition; O43353; CHO BLA complementation NOD2-RIPK2, CCF4 ratio; inhibition, % at 4.98 µM; actives 0.38% (n = 360,000); in the data active = inhibition above about 21%;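 also: 0% = vehicle only and 100% = reference blocker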
beta cell repl: inducers of beta-cell replication in MIN6 cells | proliferation, % at 10 µM | MIN6 cells proliferation, ATPlite luminescence, 48 h; cells starved in 0.2% serum; 100% = growth in 10% serum | actives 0.29% (n = 330,000);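 active = compounds whose signal lies at least 3.5 SD above the mean of all wells on their plate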;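 also: 0% = DMSO-treated cells in low-serum medium and 100% = 10% serum control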
MC4R antagonist: human MC4R antagonism in cAMP assay; AID 540295; inhibition, % at 6.5 µM; P32245; actives 0.48% (n = 360,000); MC4R-expressing cells, MTII-stimulated cAMP, LANCE TR-FRET;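 active = inhibition above its plate's cutoff, the mean of tested wells on that plate plus 3 SD, cut at about 29% in these data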;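 also: 0% = Melanotan II alone and 100% = Melanotan II plus saturating MCL0020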
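Material: U2OS-MC4R stable cell line | Reagent: Melanotan II challenge after compound preincubation | Doses: One concentration, 6.5 µM nominal | Incubation: 30-min compound preincubation, 1-h Melanotan II challenge, 1-h detection, room temperature | Signal: TR-FRET cAMP assay | Replicates: One well per compound, no replicates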
TLR9-MyD88 block: inhibitors of human TLR9-MyD88 binding | Q9NR96+Q99836 | CHO BLA complementation TLR9-MyD88, CCF4 FRET ratio | inhibition, % at 4.98 µM | actives 0.21% (n = 340,000) | AID 504734;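 active = inhibition above the mean over all tested compounds plus 3 SD, cut at about 21% in these data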;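 also: 0% = DMSO only wells and 100% = clavulanate BLA inhibitor control wells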
TLR4-MyD88 BLA: TLR4-MyD88 interaction inhibition in cells | HeLa CL3-4 TLR4/MyD88 BLA complementation, FRET ratio | actives 0.18% (n = 200,000) | inhibition, % at 8.4 µM | AID 861 | O00206+Q99836; in the data active = inhibition above about 25%;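 also: 0% = vehicle and 100% = reference inhibitor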
Target sequence (O00206 whole entry, looked up): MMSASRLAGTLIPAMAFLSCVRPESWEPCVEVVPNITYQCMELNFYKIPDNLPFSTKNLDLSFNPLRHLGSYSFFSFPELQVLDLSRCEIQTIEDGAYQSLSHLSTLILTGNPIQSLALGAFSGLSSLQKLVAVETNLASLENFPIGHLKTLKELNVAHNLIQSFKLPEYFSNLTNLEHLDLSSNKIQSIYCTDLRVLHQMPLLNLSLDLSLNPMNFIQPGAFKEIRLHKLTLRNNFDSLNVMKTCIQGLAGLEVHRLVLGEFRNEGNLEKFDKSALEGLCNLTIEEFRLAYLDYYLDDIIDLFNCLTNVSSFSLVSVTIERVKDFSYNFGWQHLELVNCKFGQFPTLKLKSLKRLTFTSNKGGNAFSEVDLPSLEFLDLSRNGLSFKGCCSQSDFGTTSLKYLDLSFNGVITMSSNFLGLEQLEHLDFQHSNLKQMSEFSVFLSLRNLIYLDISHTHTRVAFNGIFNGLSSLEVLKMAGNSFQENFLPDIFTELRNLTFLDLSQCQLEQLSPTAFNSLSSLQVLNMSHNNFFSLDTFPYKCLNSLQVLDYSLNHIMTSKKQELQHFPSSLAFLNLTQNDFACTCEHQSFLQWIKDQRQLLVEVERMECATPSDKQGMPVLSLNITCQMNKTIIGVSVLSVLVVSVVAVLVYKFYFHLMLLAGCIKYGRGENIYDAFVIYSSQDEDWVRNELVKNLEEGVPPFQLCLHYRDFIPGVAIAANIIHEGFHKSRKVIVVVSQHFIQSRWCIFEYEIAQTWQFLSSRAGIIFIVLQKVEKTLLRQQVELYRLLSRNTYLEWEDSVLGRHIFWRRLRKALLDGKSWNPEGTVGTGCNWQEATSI
Target sequence (Q99836 whole entry, looked up): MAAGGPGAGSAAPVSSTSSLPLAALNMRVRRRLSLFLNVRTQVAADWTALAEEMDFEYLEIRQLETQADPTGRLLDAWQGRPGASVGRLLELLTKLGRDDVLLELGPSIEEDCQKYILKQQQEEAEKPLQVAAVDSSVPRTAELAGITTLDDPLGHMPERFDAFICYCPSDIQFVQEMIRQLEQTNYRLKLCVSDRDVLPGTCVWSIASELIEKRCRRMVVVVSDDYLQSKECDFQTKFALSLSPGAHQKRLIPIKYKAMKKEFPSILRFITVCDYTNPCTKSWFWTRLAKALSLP
cAMP nonselect: nonselective cAMP signaling inhibitor, MC4R antagonist counter-screen; shares compounds with MC4R antagonist; parental U2OS, forskolin cAMP, LANCE TR-FRET; inhibition, % at 6.5 µM; actives 26% (n = 1,600); AID 602193;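 active = mean inhibition over triplicates above the low-control well mean plus 3 SD, set per campaign, cut at about 13% in these data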;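 also: signal is single emission at 671 nm which falls as cellular cAMP rises; 0% = forskolin-stimulated wells and 100% = buffer without forskolin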
MC4R cAMP antag: human MC4R cAMP antagonism confirmation; shares compounds with MC4R antagonist; AID 602195; MC4R-expressing cells, MTII-stimulated cAMP, TR-FRET; actives 27% (n = 1,600); inhibition, % at 6.5 µM; in the data active = inhibition above about 29%;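 also: 0% = agonist stimulated wells alone and 100% = agonist stimulated wells plus saturating reference antagonist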
MC4R barr ag: human MC4R beta-arrestin agonism confirmation. shares compounds with MC4R ag barr. U2OS MC4R beta-arrestin recruitment, luminescence; scaled DMSO 0%, Melanotan II 100%. activation, % at 8.9 µM. actives 31% (n = 2,400);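 active = mean activation across replicates above the hit cutoff set in the earlier primary screen, cut at about 8% in these data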
MOR DOR agonist: counter-screen for MC4R agonists: agonists of mu-delta opioid heterodimer; actives 5.8% (n = 2,400); U2OS PathHunter beta-arrestin, beta-gal luminescence; percent of deltorphin B response, DMSO zero; AID 602194; shares compounds with MC4R ag barr; activation, % at 9.2 µM;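 active = mean activation across replicates exceeds the hit threshold derived in the earlier primary screen, cut at about 18% in these data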;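 also: 100% = deltorphin B at 0.9 µM final and 0% = DMSO alone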
NOD2 RIPK2 conf: NOD2-RIPK2 interaction inhibition confirmed | shares compounds with NOD2 RIPK2 PPI | CHO cells, NOD2-RIPK2 BLA complementation, CCF4 FRET | inhibition, % at 4.98 µM | actives 70% (n = 1,200) | AID 624370;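 active = mean inhibition across replicates above a set limit taken from the earlier primary screen, cut at about 21% in these data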;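 also: 0% = DMSO-only wells and the high end = clavulanate BLA-blocked wells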
NOD2 BLA counter: NOD2-RIPK2 counterscreen BLA reporter activity | shares compounds with NOD2 RIPK2 PPI | CHO BLA reporter, CCF4 FRET ratio | inhibition, % at 4.98 µM | actives 57% (n = 1,200);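 active = mean inhibition above the low-control mean inhibition plus three low-control SD, cut at about 11% in these data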;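 also: 0% = DMSO only wells and 100% = clavulanate high control wells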
Active calls of the source: *; nt = no result given.

SMILES	MC4R ag barr	NOD2 RIPK2 PPI	beta cell repl	MC4R antagonist	TLR9-MyD88 block	TLR4-MyD88 BLA	others
CCOC(=O)c1c(-n2c(C)cc(C=C3C(=O)NC(=O)NC3=O)c2C)sc2c1CCCC2	1	11	-1	30*	-8	6	cAMP nonselect=2;MC4R cAMP antag=-10
CCC1(c2ccccc2)C(=O)N(C)C(=O)N(C)C1=O	0	-11	-2	-5	-8	9
CCC(C)c1cnc(CC(C)C)c(=O)n1O (stereo not given)	1	-12	nt	6	nt	nt
CCOc1cc2[nH]c(=S)n(CCCC(=O)N3CCC4(CC3)OCCO4)c(=O)c2cc1OCC	-2	-7	-1	29*	-7	-5	cAMP nonselect=2;MC4R cAMP antag=8
C=C1C(=O)OC2CC3(C)OC3CCC(C)=CC(OC(C)=O)C12 (stereo not given)	-1	16	nt	1	-15	nt
O=c1[nH]c2ccccc2n1C1CCN(C(c2cc3ccccc3o2)c2nnnn2Cc2ccccc2)CC1 (stereo not given)	nt	-8	nt	nt	nt	nt
CC12CCC3C(CC=C4CC(O)CCC43C)C1C/C(=C\c1cccc(F)c1)C2=O (stereo not given)	14*	-17	0	5	11	1	MC4R barr ag=7;MOR DOR agonist=6
CCOC(=O)[C@]12Cc3cc4ccccc4cc3[C@H]1N(Cc1ccccc1)C(=O)c1ccccc12	nt	-4	nt	nt	nt	nt
Cc1cc2oc(=O)cc(-c3cc4ccccc4o3)c2cc1OC(=O)N(C)C	17*	-7	-1	-7	4	nt	MC4R barr ag=0;MOR DOR agonist=3
C=C1C(=O)OC2CC3(C)OC3C3OC3C3=CC(OC3=O)C12 (stereo not given)	-2	44*	nt	43*	nt	nt	cAMP nonselect=19*;MC4R cAMP antag=33*;NOD2 RIPK2 conf=67*;NOD2 BLA counter=18*
COc1ccc(-c2ccc3n2Cc2cnnn2-c2ccccc2-3)cc1	-1	11	nt	10	0	nt
O=C1CN=C(c2ccc(Cl)cc2)c2oc3ccccc3c2N1	11*	-6	0	-7	nt	nt	MC4R barr ag=2;MOR DOR agonist=9
Cc1ccc(CN2CCC3CCC(C3)C2)c(O)c1 (stereo not given)	-2	-8	nt	1	6	nt
O=c1[nH]cnc2nc(-c3ccc(N(CCCl)CCCl)cc3)[nH]c12	9.8*	-13	nt	14	1	nt	MC4R barr ag=13*;MOR DOR agonist=19*
C=CC12CN(C)C3C4COC(CC41)C1(C(=O)Nc4ccccc41)C32 (stereo not given)	-1	-5	nt	12	nt	nt
NS(=O)(=O)c1ccc(-c2ccc(C=C3C(=O)NC(=O)NC3=O)o2)cc1	2	9	2	-1	7	nt
Cc1ccc(N2C(=O)NC(=O)/C(=C/c3cnn(-c4ccc(C)cc4)c3)C2=O)cc1	2	2	0	5	-19	0
CN1C(=O)C(c2ccccc2)C(=O)N(C)C1=O	2	-4	-1	30*	nt	nt	cAMP nonselect=-1;MC4R cAMP antag=12
